Measured values as given in ChEMBL document CHEMBL4680357, “The Basicity Makes the Difference: Improved Canavanine-Derived Inhibitors of the Proprotein Convertase Furin” (ACS Med Chem Lett, 2021).
Calls of active or inactive are those of the source. No cut-off for these calls is given here.

Assays:
Furin = Furin (Homo sapiens, UniProt P09958); assay: Inhibition of recombinant soluble human furin using Phac-Arg-Val-Arg-Arg-AMC fluorogenic substrate
Procedure, shortened: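 Enzyme kinetic assay under standard conditions at pH 7.0, using recombinant soluble human furin and the fluorogenic AMC substrate. Inhibition constants were determined from the kinetics.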

[1] = Cmax in Sprague-Dawley rat at 2.5 mg/kg, ip; type: ADME, organism-based; parameters: route intraperitoneal, dose 2.5 mg/kg; conditions: in vivo
Procedure, shortened: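 Rats received a single intraperitoneal dose of 2.5 mg/kg. Plasma drug levels were followed over time, and half-life, total body clearance, and peak plasma concentration with its time were derived from the concentration–time profile.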

[2] = Toxicity in rat assessed as mortality at 1 mg/kg, iv; type: organism-based; conditions: in vivo
[3] = Half life in Sprague-Dawley rat at 2.5 mg/kg, ip; type: ADME, organism-based; conditions: in vivo
Procedure, shortened: (§1)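 Rat pharmacokinetics: single intravenous dose of 1 mg/kg or intraperitoneal dose of 2.5 mg/kg. Plasma inhibitor levels were followed over time, and half-life and total body clearance were derived for each route. Cmax and time to Cmax were also derived after intraperitoneal dosing.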

[4] = Half life in Sprague-Dawley rat at 1 mg/kg, iv; type: ADME, organism-based; conditions: in vivo; procedure, shortened: as §1
West Nile virus = assay: Antiviral activity against West Nile virus infected in […] cells assessed as virus titer reduction incubated for 48 hrs by plaque assay; type: functional, organism-based; conditions: Vero 76, 48 h
Procedure, shortened: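 Huh-7 cells infected with dengue virus type 2 (strain 16681) or West Nile virus, then cultured with inhibitor. Supernatants were collected 48 h post-infection and titrated by plaque assay on VeroE6 cells (n = 2, mean ± standard deviation). EC50 was calculated from the titer data.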

Human orthopneumovirus = assay: Antiviral activity against RSV A2 infected in A549 cells assessed as reduction in plaque formation incubated for 72 hrs upto 10 uM followed by viral infection at MOI of 1 for 1 hr by multicycle replication assay; type: functional, organism-based; conditions: human respiratory syncytial virus, dose microM <=10, time 72.0 hrs
Procedure, shortened: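 A549 human lung cells were inoculated with RSV A2 at MOI 1 for 1 h, washed, then kept with inhibitor at 0.5–10 μM (0.1–2.5 μM for one compound) or without inhibitor. Supernatants were collected at 16, 24, 48 and 72 h post infection. Titres (PFU/mL) were read by plaque assay, mean ± standard deviation, n = 3.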

[5] = Total body clearance in Sprague-Dawley rat at 2.5 mg/kg, ip; type: ADME, organism-based; conditions: in vivo; procedure, shortened: as §1
[6] = Cytotoxicity against african green monkey Vero 76 cells by Cell Titer Glo assay; type: cell-based; conditions: chlorocebus sabaeus
[7] = Total body clearance in Sprague-Dawley rat at 1 mg/kg, iv; type: ADME, organism-based; conditions: in vivo; procedure, shortened: as §1
dengue virus type 2 = assay: Antiviral activity against DENV-2 infected in african green monkey Vero 76 cells assessed as virus titer reduction incubated for 48 hrs by plaque assay; type: functional, organism-based
[8] = Plasma concentration in Sprague-Dawley rat at 2.5 mg/kg, ip measured after 3 hrs; type: ADME, organism-based
Prothrombin = Prothrombin (Bos taurus, UniProt P00735); assay: Inhibition of bovine thrombin using Tos-Gly-Pro-Arg-AMC as substrate by fluorescence assay
Coagulation factor X = Coagulation factor X (Homo sapiens, UniProt P00742); assay: Inhibition of human factor Xa using Mes-Darg-Pro-Arg-AMC as flurogenic substrate by fluorescence assay
Plasminogen = Plasminogen (Homo sapiens, UniProt P00747); assay: Inhibition pf human plasmin using Mes-Darg-Phe-Arg-AMC as substrate by fluorescence assay
Chain of Plasminogen (P00747 97-580 limits assumed): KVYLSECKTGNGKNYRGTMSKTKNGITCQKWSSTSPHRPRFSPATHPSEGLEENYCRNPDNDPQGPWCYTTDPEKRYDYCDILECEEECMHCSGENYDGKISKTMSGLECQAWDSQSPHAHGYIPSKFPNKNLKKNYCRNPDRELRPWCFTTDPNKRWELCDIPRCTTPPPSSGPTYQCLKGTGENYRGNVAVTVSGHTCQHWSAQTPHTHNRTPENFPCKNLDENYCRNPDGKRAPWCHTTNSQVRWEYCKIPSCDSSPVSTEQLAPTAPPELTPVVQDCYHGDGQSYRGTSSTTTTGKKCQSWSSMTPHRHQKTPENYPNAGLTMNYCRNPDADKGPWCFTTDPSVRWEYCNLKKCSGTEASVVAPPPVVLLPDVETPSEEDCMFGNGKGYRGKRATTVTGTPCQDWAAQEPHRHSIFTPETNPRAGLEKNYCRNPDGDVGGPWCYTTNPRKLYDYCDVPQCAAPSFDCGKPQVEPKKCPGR
Chain of Plasminogen (P00747 581-810 limits assumed): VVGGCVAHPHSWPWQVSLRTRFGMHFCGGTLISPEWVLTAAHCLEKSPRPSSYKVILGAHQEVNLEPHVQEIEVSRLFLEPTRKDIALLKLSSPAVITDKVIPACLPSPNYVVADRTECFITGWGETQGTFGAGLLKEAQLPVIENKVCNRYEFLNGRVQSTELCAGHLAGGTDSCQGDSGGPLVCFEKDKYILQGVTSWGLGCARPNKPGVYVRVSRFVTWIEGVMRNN

Chain of Furin (P09958 whole entry): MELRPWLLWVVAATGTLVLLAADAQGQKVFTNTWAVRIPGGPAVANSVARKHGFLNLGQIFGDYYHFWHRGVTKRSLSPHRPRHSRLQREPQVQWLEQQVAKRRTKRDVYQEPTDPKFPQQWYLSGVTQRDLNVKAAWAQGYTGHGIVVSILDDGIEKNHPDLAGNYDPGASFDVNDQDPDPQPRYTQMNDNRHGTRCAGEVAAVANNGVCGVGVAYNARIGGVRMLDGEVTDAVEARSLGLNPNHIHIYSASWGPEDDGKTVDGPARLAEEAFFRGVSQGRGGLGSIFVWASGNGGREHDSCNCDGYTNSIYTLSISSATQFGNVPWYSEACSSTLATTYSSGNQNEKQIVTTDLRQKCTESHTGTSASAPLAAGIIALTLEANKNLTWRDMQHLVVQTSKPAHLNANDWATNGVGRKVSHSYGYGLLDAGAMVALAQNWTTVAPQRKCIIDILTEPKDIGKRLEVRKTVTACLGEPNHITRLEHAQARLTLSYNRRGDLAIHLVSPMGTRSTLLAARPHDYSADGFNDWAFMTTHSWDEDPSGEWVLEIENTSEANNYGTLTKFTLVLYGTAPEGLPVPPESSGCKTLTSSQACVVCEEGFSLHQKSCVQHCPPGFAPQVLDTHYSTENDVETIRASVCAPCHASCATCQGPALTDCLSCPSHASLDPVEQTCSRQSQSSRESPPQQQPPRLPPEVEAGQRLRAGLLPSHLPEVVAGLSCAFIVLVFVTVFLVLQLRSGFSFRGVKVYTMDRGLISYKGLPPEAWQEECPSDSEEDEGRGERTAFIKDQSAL
Chain of Coagulation factor X (P00742 41-179 limits assumed): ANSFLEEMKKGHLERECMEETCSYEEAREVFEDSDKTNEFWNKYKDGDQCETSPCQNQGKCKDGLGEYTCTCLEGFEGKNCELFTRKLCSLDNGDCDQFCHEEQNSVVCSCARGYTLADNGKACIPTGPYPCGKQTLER
Chain of Coagulation factor X (P00742 235-488 limits assumed): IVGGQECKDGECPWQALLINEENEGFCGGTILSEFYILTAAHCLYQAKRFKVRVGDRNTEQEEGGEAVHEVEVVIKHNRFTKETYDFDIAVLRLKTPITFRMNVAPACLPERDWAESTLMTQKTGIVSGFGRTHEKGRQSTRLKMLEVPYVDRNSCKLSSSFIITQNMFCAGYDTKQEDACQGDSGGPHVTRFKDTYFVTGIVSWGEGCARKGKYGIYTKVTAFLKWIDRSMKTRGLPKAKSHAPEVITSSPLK

CC(C)(C)[C@H](NC(=O)[C@H](CCONC(=N)N)NC(=O)Cc1ccc(CN)cc1)C(=O)N[C@@H](CCONC(=N)N)C(=O)NCc1ccc(C(=N)N)cc1
Ki (Furin): 0.0342 nM

CC(C)(C)[C@H](NC(=O)[C@H](CCCNC(=N)N)NC(=O)Cc1ccc(CN)cc1)C(=O)N[C@@H](CCONC(=N)N)C(=O)NCc1ccc(C(=N)N)cc1
Ki (Furin): 0.0768 nM

CC(C)(C)[C@H](NC(=O)[C@H](CCCNC(=N)N)NC(=O)Cc1ccc(CNC(=N)N)cc1)C(=O)N[C@@H](CCONC(=N)N)C(=O)NCc1ccc(C(=N)N)cc1
Ki (Furin): 0.0131 nM

CC(C)(C)[C@H](NC(=O)[C@H](CCONC(=N)N)NC(=O)Cc1ccc(CNC(=N)N)cc1)C(=O)N[C@@H](CCONC(=N)N)C(=O)NCc1ccc(C(=N)N)cc1
Cmax [1]: 3160 ng/mL
Activity [2]: Non-Toxic
half-life [3]: 96 min
half-life [4]: 54 min
EC50 (West Nile virus): 1460 nM
Activity (Human orthopneumovirus): Active
CL/F [5]: 4.55 mL/min/kg
CC50 [6]: > 50 µM
clearance [7]: 7.37 mL/min/kg
EC50 (dengue virus type 2): 1500 nM
concentration at 3 h [8]: > 1000 ng/mL

CC(C)(C)[C@H](NC(=O)[C@H](CCONC(=N)N)NC(=O)Cc1ccc(CN)cc1)C(=O)N[C@@H](CCCCN)C(=O)NCc1ccc(C(=N)N)cc1
Activity (Human orthopneumovirus): inactive

CC(C)(C)[C@H](NC(=O)[C@H](CCCNC(=N)N)NC(=O)Cc1ccc(CNC(=N)N)cc1)C(=O)N[C@@H](CCCNC(=N)N)C(=O)NCc1ccc(C(=N)N)cc1
Ki (Prothrombin): > 3 µM
Ki (Coagulation factor X): > 3 µM
Ki (Plasminogen): > 3 µM
EC50 (West Nile virus): 910 nM
Activity (Human orthopneumovirus): Active
CC50 [6]: > 50 µM
EC50 (dengue virus type 2): 760 nM

CC(C)(C)[C@H](NC(=O)[C@H](CCONC(=N)N)NC(=O)Cc1ccc(CNC(=N)N)cc1)C(=O)N[C@@H](CCCCN)C(=O)NCc1ccc(C(=N)N)cc1
Ki (Furin): 0.0363 nM
Activity (Human orthopneumovirus): Active
